# Sampled rows, rich in hits. Any-hit rate of the full collection: about 1.4%.
# Vif imaging: blocks HIV Vif function | HEK293T cells, Vif self-association by quenched fluorescence, imaging, 24 h | inhibition, % at 7.49 µM | actives 0.35% (n = 340,000) | AID 602346; in the data active means inhibition above about 50%, passing the limit was not always enough
# CAL PDZ FP-1: CAL PDZ (human) peptide binding inhibition | purified CAL PDZ, TMR-peptide fluorescence polarization, 1 h | Q9HD26 | inhibition, % at 24.9 µM | actives 0.92% (n = 300,000);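 active means mean inhibition of at least 30% with at least half of replicates also reaching 30%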;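 further: 0% = DMSO neutral control and 100% = excess unlabeled competitor peptide PRC23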
# CDK5 inh: blocks human CDK5/p35 kinase activity. Recombinant CDK5/p35, ADP-Glo luminescence, 60 min. inhibition, % at 10 µM. actives 0.01% (n = 330,000). AID 488839;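 active means highest replicate inhibition of at least 50% and at least 75% of replicates reaching 50%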;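 further: plate controls were DMSO neutral control for no effect and GW8510 at 10 µM for full effect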
# Target sequence (Q00535 whole entry, looked up): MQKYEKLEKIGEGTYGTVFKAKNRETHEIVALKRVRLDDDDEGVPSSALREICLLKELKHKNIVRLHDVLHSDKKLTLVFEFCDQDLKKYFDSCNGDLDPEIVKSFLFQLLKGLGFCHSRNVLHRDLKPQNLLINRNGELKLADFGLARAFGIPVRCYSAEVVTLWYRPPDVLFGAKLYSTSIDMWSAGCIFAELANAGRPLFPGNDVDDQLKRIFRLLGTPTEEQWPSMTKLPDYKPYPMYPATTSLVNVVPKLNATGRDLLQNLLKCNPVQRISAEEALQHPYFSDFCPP
# Target sequence (Q15078 whole entry, looked up): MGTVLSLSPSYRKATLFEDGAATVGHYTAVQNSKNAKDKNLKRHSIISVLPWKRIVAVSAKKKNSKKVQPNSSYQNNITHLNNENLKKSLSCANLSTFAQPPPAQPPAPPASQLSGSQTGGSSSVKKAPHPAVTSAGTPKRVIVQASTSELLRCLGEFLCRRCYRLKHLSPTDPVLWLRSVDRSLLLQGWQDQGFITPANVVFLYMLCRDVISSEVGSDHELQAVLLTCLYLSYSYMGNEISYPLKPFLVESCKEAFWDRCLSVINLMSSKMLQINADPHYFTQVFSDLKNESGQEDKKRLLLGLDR
# CAL PDZ FP-2: inhibitors of human CAL PDZ peptide binding. Q9HD26. purified CAL PDZ, TMR-peptide fluorescence polarization, 1 h. inhibition, % at 20 µM. actives 0.02% (n = 330,000);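 active means highest replicate inhibition of at least 40%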;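 further: plate controls were DMSO neutral control wells for no effect and unlabeled competitor peptide control wells for full effect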
#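 Material: tagged CAL PDZ protein CerCALP, purified; buffer or medium: sodium phosphate/NaCl buffer pH 7.4 with TCEP, IgG, Thesit; also added: fluorescent TMR peptide probe; schedule: 1 h incubation at room temperature before polarization reading; technique: fluorescence polarization from S- and P-plane intensities, G-factor corrected; control set: unlabelled peptide and DMSO controls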
# Glyco luc inh: N-linked glycosylation inhibition; D54 ERlucT glycosylation luciferase reporter, 24 h; percent of 100 nM tunicamycin response; reporter increase, % at 12.5 µM; actives 0.23% (n = 360,000); AID 588692;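 active means mean luciferase reporter signal, scaled so untreated is 0 and the glycosylation-blocking control 100, at or above a set limit in every replicate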;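 further: luciferase carries N-glycosylation sites so blocking glycosylation raises the light; 0% = median of neutral control wells and 100% = median of 100 nM tunicamycin wells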
# PvdQ inh: P. aeruginosa PvdQ acylase inhibition; purified PvdQ acylase, fluorescence plate reader; inhibition, % at 10 µM; actives 0.063% (n = 340,000); AID 488965; in the data active means inhibition above about 30%, passing the limit was not always enough;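 further: 0% = vehicle neutral wells and 100% = reference inhibitor wells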
# * marks the source's active call; other numbers are inactive results; x = not tested or not shown; + = active, no number.
SMILES,Vif imaging,CAL PDZ FP-1,CDK5 inh,CAL PDZ FP-2,Glyco luc inh,PvdQ inh
CC(C)(C)c1ccc(C(=O)NNC(=O)c2cccc(-n3cnnn3)c2)cc1,0,x,1,-1,1,3
CC1(C2CC2)NC(=O)N(CC(=O)NCC(=O)Nc2ccc(F)c(F)c2F)C1=O (stereo unspecified),47,-4,0,x,3,-11
O=C(OCC(=O)N1CCCCC1)c1cc(=O)[nH]c2ccccc12,x,7,2,-2,-1,-19
O=C(C[C@H]1C[C@@H]2c3cc(NS(=O)(=O)c4ccccc4)ccc3O[C@@H]2[C@H](CO)O1)N1CCOCC1,x,x,x,x,5,x
Cc1cccc(NC(=O)CN2C(=O)N/C(=C/c3cc(C)n(-c4cccnc4)c3C)C2=O)c1,4,74*,0,0,1,-7
CCOC(=O)c1ccc(N(CCC2CO2)S(=O)(=O)c2ccc(C)cc2)cc1 (stereo unspecified),-10,0,2,-1,0,8
C[N+](C)(C)CCCN(Cc1ccc2c(c1)OCO2)C(=O)NC1CCCCC1,8,41*,1,0,-1,-19
O=[N+]([O-])c1ccc2c(c1)Cc1cc(F)ccc1-2,17,x,-1,0,6,87*
COc1ccc(S(=O)(=O)NCCc2ccccc2)cc1,-9,-4,-1,-1,-4,11
COc1ccc(S(=O)(=O)N2CCC(C(=O)N[C@H](C(=O)N3CCCC3)C(C)C)CC2)cc1,11,94*,0,0,-2,-18
C/C(=N\NC(=O)c1ccc2c(c1)OCO2)c1ccco1,-5,50*,12,-1,-11,-9
N#Cc1cc(-c2ccccc2)cnc1Cl,x,-4,0,-1,-2,37*
Cc1csc2nc3cc(C(N)=O)ccc3c(=O)n12,2,-3,3,0,3,-16
COc1cc(-c2cc3nc(NCCc4ccncc4)ccn3n2)cc(OC)c1OC,-8,x,x,x,28*,x
CC(NC(=O)CCC(=O)NCc1ccc(F)cc1)c1ccccc1 (stereo unspecified),-4,88*,-2,-1,1,-19
Cc1ccc2c(c1)CCCN2S(=O)(=O)c1cccc(C(=O)Nc2ccccc2C(=O)O)c1,-6,-14,-1,-5,-3,-7
O=C(O)CSCC(=O)N(Cc1ccccc1)c1nc(-c2ccccc2)c(-c2ccccc2)s1,14,44*,0,-1,3,-14
COc1cc(C(=O)OCCc2cc3ccccc3c(=O)o2)cc(OC)c1OC,x,2,-3,-1,27*,5
Cc1ccc(C(C)C)cc1OCCn1cncn1,1,66*,1,x,0,-14
CCOC(=O)CCCCCNC(=O)c1ccc(F)cc1F,x,0,0,0,1,0
COC(=O)c1ccccc1S(=O)(=O)N1CCC(C(=O)NCc2ccccn2)CC1,6,x,x,x,2,x
Cc1cc(C)c(C#N)c(Nc2cccc(C)c2C)n1,-4,83*,1,4,1,-22
COc1ccc(-c2cc(C(=O)NCc3ccco3)c3ccccc3n2)cc1OC,-7,69*,1,-1,2,-14
O=C(OCCc1ccccc1)c1cc(O)c(O)c(O)c1,51*,-2,-1,0,-7,-28
CCCN(CC(=O)Nc1ccccc1OC)C(=O)c1ccccn1,13,74*,-2,0,2,-11
O=C(Cc1c(F)cccc1Cl)NCC(=O)OCc1ccccc1,-5,x,1,-1,-1,-6
Cc1cc(C(=O)NNC(=O)c2ccc(S(=O)(=O)N(C)C)cc2)c(C)o1,3,-2,1,-1,2,-10

# Compound activity as filed in PubChem.
